Reference: ChEMBL document CHEMBL4689842, “EUbOPEN Chemogenomics Library wave 1” (2021)

Legend:
U2OS = test: Multiplex assay against U2OS; format: toxicity, cell-based; details: human
Method in brief: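 Values for tubulin, mitochondrial-mass and membrane-permeability phenotypes are per cents of cells with healthy nuclei. These cells were identified by CellPathfinder machine-learning gating of live cells that had been stained at seeding with Hoechst33342, BioTracker Green Microtubule Cytoskeleton Dye, MitoTracker Red and Annexin V Alexa Fluor 680 and imaged on a CQ1 microscope at 37°C and 5% CO2 after compound addition. The gating first set Hoechst high-intensity objects apart from normal cells, then split normal cells into healthy, pyknosed or fragmented nuclei, and pyknosed cells into mitotic or apoptotic.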

HEK-293T = test: Incucyte cell viability with HEK293T; format: toxicity, cell-based; details: human, 10 µM, compound concentration 10 uM; further: filed as whole numbers so only -1 and 0 and 1 occur
[1] = 12 h, 1 µM, compound concentration 1 uM, replicate 1
[2] = 12 h, 1 µM, compound concentration 1 uM, replicate 2
[3] = 12 h, 10 µM, compound concentration 10 uM, replicate 1
[4] = 12 h, 10 µM, compound concentration 10 uM, replicate 2
[5] = 24 h, 1 µM, compound concentration 1 uM, replicate 1
[6] = 24 h, 1 µM, compound concentration 1 uM, replicate 2
[7] = 24 h, 10 µM, compound concentration 10 uM, replicate 1
[8] = 24 h, 10 µM, compound concentration 10 uM, replicate 2
[9] = 48 h, 1 µM, compound concentration 1 uM, replicate 1
[10] = 48 h, 1 µM, compound concentration 1 uM, replicate 2
[11] = 48 h, 10 µM, compound concentration 10 uM, replicate 1
[12] = 48 h, 10 µM, compound concentration 10 uM, replicate 2

## Cc1c(P(=S)(c2ccccc2)c2ccccc2)n2ccccc2[n+]1C/C=C/c1ccccc1.[Br-]
U2OS; [1]
  Population Apoptotic (%): 54%
  Population Fragmented Nuclei (%): 21%
  Population Healthy Nuclei (%): 69%
  Population Hoechst High Intensity Objects (%): 5%
  Population Membrane Permeable-Phenotype (%): 13%
  Population Mitochondria Different-Phenotype (%): 35%
  Population Mitotic Cells (%): 45%
  Population Normal (%): 94%
  Population Pyknosed Nuclei (%): 9%
  Population Tubulin-Different-Phenotype (%): 26%
  Total Cell Count: 133
U2OS; [2]
  Population Apoptotic (%): 75%
  Population Fragmented Nuclei (%): 50%
  Population Healthy Nuclei (%): 45%
  Population Hoechst High Intensity Objects (%): 22%
  Population Membrane Permeable-Phenotype (%): 10%
  Population Mitochondria Different-Phenotype (%): 50%
  Population Mitotic Cells (%): 25%
  Population Normal (%): 77%
  Population Pyknosed Nuclei (%): 4%
  Population Tubulin-Different-Phenotype (%): 31%
  Total Cell Count: 93
U2OS; [3]
  Population Apoptotic (%): 89%
  Population Fragmented Nuclei (%): 28%
  Population Healthy Nuclei (%): 9%
  Population Hoechst High Intensity Objects (%): 21%
  Population Membrane Permeable-Phenotype (%): 88%
  Population Mitochondria Different-Phenotype (%): 100%
  Population Mitotic Cells (%): 10%
  Population Normal (%): 78%
  Population Pyknosed Nuclei (%): 61%
  Population Tubulin-Different-Phenotype (%): 100%
  Total Cell Count: 121
U2OS; [4]
  Population Apoptotic (%): 94%
  Population Fragmented Nuclei (%): 21%
  Population Healthy Nuclei (%): 10%
  Population Hoechst High Intensity Objects (%): 8%
  Population Membrane Permeable-Phenotype (%): 83%
  Population Mitochondria Different-Phenotype (%): 83%
  Population Mitotic Cells (%): 5%
  Population Normal (%): 91%
  Population Pyknosed Nuclei (%): 68%
  Population Tubulin-Different-Phenotype (%): 83%
  Total Cell Count: 108
U2OS; [5]
  Population Apoptotic (%): 55%
  Population Fragmented Nuclei (%): 12%
  Population Healthy Nuclei (%): 73%
  Population Hoechst High Intensity Objects (%): 5%
  Population Membrane Permeable-Phenotype (%): 12%
  Population Mitochondria Different-Phenotype (%): 18%
  Population Mitotic Cells (%): 45%
  Population Normal (%): 94%
  Population Pyknosed Nuclei (%): 13%
  Population Tubulin-Different-Phenotype (%): 12%
  Total Cell Count: 174
U2OS; [6]
  Population Apoptotic (%): 75%
  Population Fragmented Nuclei (%): 55%
  Population Healthy Nuclei (%): 40%
  Population Hoechst High Intensity Objects (%): 33%
  Population Membrane Permeable-Phenotype (%): 9%
  Population Mitochondria Different-Phenotype (%): 31%
  Population Mitotic Cells (%): 25%
  Population Normal (%): 66%
  Population Pyknosed Nuclei (%): 3%
  Population Tubulin-Different-Phenotype (%): 15%
  Total Cell Count: 124
U2OS; [7]
  Population Fragmented Nuclei (%): 34%
  Population Healthy Nuclei (%): 4%
  Population Hoechst High Intensity Objects (%): 14%
  Population Membrane Permeable-Phenotype (%): 75%
  Population Mitochondria Different-Phenotype (%): 100%
  Population Normal (%): 85%
  Population Pyknosed Nuclei (%): 61%
  Population Tubulin-Different-Phenotype (%): 100%
  Total Cell Count: 154
U2OS; [8]
  Population Apoptotic (%): 100%
  Population Fragmented Nuclei (%): 23%
  Population Healthy Nuclei (%): 38%
  Population Hoechst High Intensity Objects (%): 26%
  Population Membrane Permeable-Phenotype (%): 81%
  Population Mitochondria Different-Phenotype (%): 81%
  Population Mitotic Cells (%): 0%
  Population Normal (%): 73%
  Population Pyknosed Nuclei (%): 38%
  Population Tubulin-Different-Phenotype (%): 81%
  Total Cell Count: 163
U2OS; [9]
  Population Fragmented Nuclei (%): 7%
  Population Healthy Nuclei (%): 85%
  Population Hoechst High Intensity Objects (%): 5%
  Population Membrane Permeable-Phenotype (%): 3%
  Population Mitochondria Different-Phenotype (%): 13%
  Population Normal (%): 94%
  Population Pyknosed Nuclei (%): 7%
  Population Tubulin-Different-Phenotype (%): 11%
  Total Cell Count: 277
U2OS; [10]
  Population Apoptotic (%): 60%
  Population Fragmented Nuclei (%): 42%
  Population Healthy Nuclei (%): 49%
  Population Hoechst High Intensity Objects (%): 25%
  Population Membrane Permeable-Phenotype (%): 5%
  Population Mitochondria Different-Phenotype (%): 21%
  Population Mitotic Cells (%): 40%
  Population Normal (%): 74%
  Population Pyknosed Nuclei (%): 8%
  Population Tubulin-Different-Phenotype (%): 8%
  Total Cell Count: 213
U2OS; [11]
  Population Fragmented Nuclei (%): 43%
  Population Healthy Nuclei (%): 3%
  Population Hoechst High Intensity Objects (%): 19%
  Population Membrane Permeable-Phenotype (%): 66%
  Population Mitochondria Different-Phenotype (%): 100%
  Population Normal (%): 80%
  Population Pyknosed Nuclei (%): 53%
  Population Tubulin-Different-Phenotype (%): 100%
  Total Cell Count: 207
U2OS; [12]
  Population Apoptotic (%): 100%
  Population Fragmented Nuclei (%): 75%
  Population Healthy Nuclei (%): 18%
  Population Hoechst High Intensity Objects (%): 21%
  Population Membrane Permeable-Phenotype (%): 75%
  Population Mitochondria Different-Phenotype (%): 75%
  Population Mitotic Cells (%): 0%
  Population Normal (%): 78%
  Population Pyknosed Nuclei (%): 6%
  Population Tubulin-Different-Phenotype (%): 75%
  Total Cell Count: 153
HEK-293T; 0 h, replicate number 2, timepoint 0 hours
  Growth Rate: 1
HEK-293T; 6 h, replicate number 1, timepoint 6 hours
  Growth Rate: 0
HEK-293T; 12 h, replicate number 1, timepoint 12 hours
  Growth Rate: 0
HEK-293T; 18 h, replicate number 1, timepoint 18 hours
  Growth Rate: 0
HEK-293T; 24 h, replicate number 1, timepoint 24 hours
  Growth Rate: 0
